Laboratory results as given in PMC6476629 (Bioorganic & medicinal chemistry, 2019).
Like-named read-outs stand apart in the source and are kept apart here.

Assays:
Assay type in all cases: binding, HIV-1
234 nt NL4-3 RRE RNA = assay: SHAPE-MaP footprinting; conditions: cutoff +/- 0.3
[1] = target: 2-AP-labeled RRE SL-IIB RNA; conditions: for Kd: at least duplicate, ± SD
Summary of the method: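 2-AP-labelled RRE SL-IIB RNA (0.1 μM, refolded at 95 °C for 3 min and snap-cooled) with 10-fold excess unlabelled competitor (loop/bulge-deleted RRE RNA, RRE SL-IIB DNA or TAR RNA). Branched peptide titrated 0-20 μM in phosphate buffer (10 mM KPi, 100 mM KCl, 1 mM MgCl2, 20 mM NaCl, pH 7.0). Excitation 310 nm; fluorescence decrease at 372 nm. Kd from Hill-equation fit; at least duplicate, SD.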

[2] = system: 5'-32P labeled RRE SL-IIB; assay: RNase footprinting; conditions: branched peptide 0-20 μM, concentration-dependent, upper stem region
Summary of the method: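 RRE SL-IIB dephosphorylated, then 5′-end labeled with [γ-32P]ATP and T4 polynucleotide kinase. Labeled RNA (10 nM) plus unlabeled SL-IIB (200 nM) refolded (95 °C 3 min, snap-cooled on ice). Incubated with peptide on ice 4 h in 10 mM Tris pH 7, 100 mM KCl, 10 mM MgCl2. RNase V1 0.002 Units, 10 min on ice; quenched. Run on 12% PAGE/7.5 M urea beside an alkaline hydrolysis ladder. Read by autoradiography.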

Which results are given for (DLL)2KLGBY [4B3]?
change in 1M7 reactivity (234 nt NL4-3 RRE RNA; 1:1 RNA:BP ratio): decreased reactivity was observed at nt 28; change in 1M7 reactivity (234 nt NL4-3 RRE RNA; in the presence of 4B3, ratio not stated): nt 46, which forms non-canonical base pairing upon Rev,[12] exhibited increased reactivity; Kd ([1]; RRE IIB in the presence of 10× RRE DNA): 1.48 ± 0.03 µM; Kd ([1]; RRE IIB in the presence of 10× TAR RNA): 3.52 ± 0.52 µM; loss of binding affinity ([1]; in the presence of No Bulge RRE RNA competitor): ~3 fold; loss of binding affinity ([1]; in the presence of RRE DNA competitor): ~3 fold; increase of Kd against RRE IIB ([1]; in the presence of TAR RNA competitor): approximately 10 fold; protection from RNase V1 cleavage [2]: reduced cleavage at G53, C54, and C65
